# Experimental data pooled from the literature.
# Organism: Mycobacterium tuberculosis
# Observed: microbial growth
# Strain: H37RV
Structure (SMILES),concentration,time,quantity,value
O=c1[nH]c2cc(CO)c(Cl)cc2c(=O)n1Cc1cccnc1,,,MIC90,> 100 µM
CCc1ccc(CCNc2cc(-c3ccccn3)nc3nnc(C4CC4)n23)cc1,,5 days,MIC,17 to 50 µM
COc1ccc(-c2cc(C(F)(F)F)c3c(N)c(C(=O)Nc4cccc(C)c4C)sc3n2)cc1OC,,,IC50,> 100 µM
Fc1ccc(CCOc2cc(-c3ccccn3)nc3nncn23)cc1,,,MIC,> 100 µM
O=c1c2cc(Cl)ncc2[nH]c(=S)n1Cc1cccnc1,,,MIC90,17.6 µM
COc1ccc(-c2cc(C(F)(F)F)c3cc(C(=O)NC(C)c4ccccc4)sc3n2)cc1 (stereo not drawn),,,IC50,2.5 µM
NCC[C@H](O)C(=O)N[C@@H]1C[C@H](N)[C@@H](O[C@H]2O[C@H](CN)[C@@H](O)[C@H](O)[C@H]2O)[C@H](O)[C@H]1O[C@H]1O[C@H](CO)[C@@H](O)[C@H](N)[C@H]1O,2.5 µg/mL,,inhibition,~90%
NC(=O)c1cncc(Cn2c(=S)[nH]c3cc(CO)c(Cl)cc3c2=O)c1,,,MIC90,17.2 µM
COc1ccc(-c2cc(C(F)(F)F)c3c(N)c(C(=O)Nc4ccc(C)c(C)c4)sc3n2)cc1,,,IC50,> 100 µM
